Data on five compounds can be found in ChEMBL document CHEMBL1146962, “Design, synthesis, and biological evaluation of a scaffold for iGluR ligands based on the structure of (-)-dysiherbaine” (Bioorg Med Chem Lett, 2006).

Molecules are shown by their SMILES. Activity calls are given as the source filed them. The calls are words filed in the database; no cut-off is given here.

Common to all, as to format: functional
For experiment [1], the target named is T1, Glutamate receptor ionotropic, kainate (Rattus norvegicus) (UniProt P22756+Q01812+P42260+P42264+Q63273). Nature of the experiment: Antagonist activity against rat KA receptor assessed by inhibition of kainate-induced membrane current at 1 uM. Details: scale not given: the % may be the effect or the level left. The essentials: (§1)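 Oocytes injected with native rat cerebral cortex mRNA were used. Membrane currents induced by 100 μM kainate were recorded with the test agent present (analogs at 100 μM; CNQX reference at 1 μM). Residual current is reported as a percentage of the kainate control. N = 2-7 oocyte preparations.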

Experiment [2] deals with T1, Glutamate receptor ionotropic, kainate (Rattus norvegicus). The experiment can be described thus: Agonist activity at rat KA receptor assessed by generation of membrane current at 100 uM relative to control.
For experiment [3], the target named is T2, Glutamate NMDA receptor (Rattus norvegicus) (UniProt P35439+Q00959+Q00960+Q00961+Q62645+Q8VHN2+Q9R1M7). The experiment can be described thus: Agonist activity at rat NMDA receptor in presence of glycine assessed by generation of membrane current at 100 uM relative to control. The essentials:
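Rat cortex mRNA-injected oocytes. The analog (100 μM) was applied in the presence of 100 μM glycine. The elicited current is expressed relative to a positive control of 100 μM NMDA plus 100 μM glycine.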

The target of experiment [4] is T1, Glutamate receptor ionotropic, kainate (Rattus norvegicus). The experiment can be described thus: Antagonist activity against rat KA receptor assessed by inhibition of kainate-induced membrane current at 100 uM. Set-up: scale not given: the % may be the effect or the level left. The gist of the method: as §1
Experiment [5] deals with T2, Glutamate NMDA receptor (Rattus norvegicus). Nature of the experiment: Antagonist activity against rat NMDA receptor assessed by inhibition of NMDA plus glycine-induced membrane current at 100 uM. The essentials: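 In rat cortex mRNA-injected oocytes, analogs (100 μM) were tested against currents evoked by 100 μM NMDA plus 100 μM glycine.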
Experiment [6] deals with T1, Glutamate receptor ionotropic, kainate (Rattus norvegicus). Nature of the experiment: Agonist activity at rat KA receptor assessed by generation of membrane current at 100 uM relative to control in presence of 10 uM cyclothiazide. The gist of the method:
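Oocytes were injected with rat cerebral cortex mRNA. Each analog at 100 μM was co-applied with 10 μM cyclothiazide (AMPA receptor desensitization inhibitor). Membrane current is given as a percentage of the 100 μM kainate control current, with and without cyclothiazide. N = 2-7 oocyte preparations.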

As to `N#Cc1cc2c(cc1[N+](=O)[O-])=NC(=O)C(=O)N=2`, in experiment [1], the Activity turned out to be 38%.
For the compound `Cc1ccc2c(c1)C[C@](C[C@H](N)C(=O)O)(C(=O)O)O2`, the outcome in experiment [2] and in experiment [5] was inactive. Also, the Activity in experiment [3] stood at 44%; in experiment [4], 72%.
For the compound `Cc1cccc2c1O[C@@](C[C@H](N)C(=O)O)(C(=O)O)C2`, the Activity in experiment [2] worked out at 6%; in experiment [6], 13%; in experiment [4] it was 95%. Besides, the result in experiment [3] and in experiment [5] was inactive.
Turning to `N[C@@H](C[C@@]1(C(=O)O)Cc2ccccc2O1)C(=O)O`, the outcome in experiment [2] and in experiment [5] was inactive. In addition, the Activity in experiment [4] is 100%.
As for `N[C@@H](C[C@]1(C(=O)O)Cc2ccccc2O1)C(=O)O`, the outcome in experiment [2], in experiment [3] and in experiment [5] was inactive. The Activity in experiment [4] is 55%.
